Data taken from paper PMC11482939 (bioRxiv, 2025).
“Also recorded” adds a separate entry of the source. Where two headings read alike, the source gives them in different places.

How the values were obtained:
[1] = test system: UM cell lines (MP41, MP38, MP46); test: Concentration-response cell viability, UM cell lines overall; assay type: cell-based, human; settings: 72 h
WS1 fibroblast cell line = test: Viability assay on non-cancerous fibroblasts; assay type: cell-based; settings: for IC50: Fibroblast, read-out: fibroblast IC50; for fold higher IC50 / lower toxicity for non-cancerous cells than for UM cells: WS1 fibroblast IC50 vs UM IC50
How it was run: (§1)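 Cells treated 72 h with a 10-point 1:3 dilution series from nominal 10 μM top (one compound started at 300 nM), n = 4. Viability read by CellTiter-Glo ATP luminescence and normalized to 0.1% DMSO controls. IC50 and % viability derived by four-parameter log(inhibitor) vs. response fit with variable slope.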

[2] = test system: MP41 cells extracted from mouse liver metastases; test: Ex vivo resistance testing of UM cells from mouse liver metastases; assay type: cell-based, human; settings: relative to cells from vehicle group
How it was run: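 Liver tissue from treated and vehicle mice minced and digested overnight at 4°C in D-MEM with 400 U/mL type IV collagenase and 0.5 μg/mL amphotericin B. Cells grown in UM medium, confirmed as MP41 by RFP fluorescence, then given 10-point 1:3 dilution series for 72 h. Viability read by CellTiter-Glo ATP luminescence relative to 0.1% DMSO.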

[3] = test system: MP41 metastatic UM xenograft; test: Metastatic UM xenograft mouse model; assay type: in vivo, NSG mice; settings: for survival in comparison with the vehicle group: log-rank test, p > 0.10
How it was run: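 Female NSG mice, 16 weeks old, given 1 × 10^5 FACS-sorted RFP-luciferase-transduced MP41 cells via tail vein; n = 10 per group, randomized. From day 7, test compound dosed at 2 mg/kg IP weekly. Weekly IVIS imaging 10 min after 150 mg/kg IP d-luciferin. Endpoint was >20% weight loss or health decline; organs imaged ex vivo; survival compared by log-rank.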

MP41 and MP38 cells = test: HDAC3 / HDAC8 inhibitor concentration-response testing; assay type: cell-based, human; settings: alone or in combination
How it was run: as §1

UM cells = test: Synergy testing of romidepsin and quisinostat with other hit compounds; assay type: cell-based, human; settings: plus EC20 of other candidate compound
[4] = test system: UM cell lines, including UMM66 cells; test: Romidepsin from two sources in UM cell lines including UMM66; assay type: cell-based; settings: Homo sapiens, read-out: IC50 in all UM cell lines including UMM66
[5] = Homo sapiens, read-out: UM IC50, UM cell lines, 72 h
[6] = read-out: UM IC50, UM cell lines

CC[C@@]1(O)C(=O)OCc2c1cc1n(c2=O)Cc2cc3ccccc3nc2-1 [(S)-(+)-Camptothecin]
IC50 ([1]; Homo sapiens, read-out: UM IC50): ~0.334 µM

COc1ccc(-c2nc(N3CCOCC3)c3sc(CN(C)c4ncc(C(=O)NO)cn4)cc3n2)cn1 [Fimepinostat]
IC50 (WS1 fibroblast cell line): ~0.055 µM | fold higher IC50 / lower toxicity for non-cancerous cells than for UM cells (WS1 fibroblast cell line): 4- to 5 fold | IC50 [1, 5]: ~0.011 µM

Nc1ccn([C@@H]2O[C@H](CO)[C@@H](O)C2(F)F)c(=O)n1 [Gemcitabine]
IC50 [1, 5]: ~0.493 µM

CCS(=O)(=O)Nc1ccc(Oc2ccc(F)cc2F)c(-c2cn(C)c(=O)c3[nH]ccc23)c1 [Mivebresib]
IC50 (WS1 fibroblast cell line): > 10 µM | IC50 [1, 5]: ~0.125 µM | acquired drug resistance after long-term in vivo treatment [2]: No significant resistance was detected | metastases detected in organs (ex vivo IVIS) ([3]; femur, spinal cord): prevented the development of detectable spinal cord and femur metastases

COc1ccc(Cn2ccc3ccc(C(=O)NO)cc32)cc1 [PCI-34051]
potency of HDAC3 / HDAC8 inhibitor (MP41 and MP38 cells): neither was potent

Cc1[nH]c2ccccc2c1CCNCc1ccc(/C=C/C(=O)NO)cc1 [Panobinostat]
IC50 (WS1 fibroblast cell line): ~0.124 µM | fold higher IC50 / lower toxicity for non-cancerous cells than for UM cells (WS1 fibroblast cell line): 4- to 5 fold | IC50 [1, 5]: ~0.026 µM

COc1cc([C@@H]2c3cc4c(cc3[C@H](O)[C@H]3COC(=O)[C@H]23)OCO4)cc(OC)c1OC [Podofilox]
IC50 [1, 5]: ~0.00936 µM

Cn1cc(CNCC2CCN(c3ncc(C(=O)NO)cn3)CC2)c2ccccc21 [Quisinostat]
IC50 (WS1 fibroblast cell line): ~0.118 µM | fold higher IC50 / lower toxicity for non-cancerous cells than for UM cells (WS1 fibroblast cell line): approximately 9 fold | synergy with the other 16 compounds (UM cells): did not find significant synergy | IC50 [1, 5]: ~0.014 µM | acquired drug resistance after long-term in vivo treatment [2]: No significant resistance was detected | survival in comparison with the vehicle group [3]: did not significantly improve survival rates

Nc1cc(F)ccc1NC(=O)/C=C/c1cnn(C/C=C/c2ccccc2)c1 [RGFP966]
potency of HDAC3 / HDAC8 inhibitor (MP41 and MP38 cells): neither was potent

C/C=C1\NC(=O)[C@H]2CSSCC/C=C/[C@H](CC(=O)N[C@H](C(C)C)C(=O)N2)OC(=O)[C@H](C(C)C)NC1=O [Romidepsin]
synergy with the other 16 compounds (UM cells): did not find significant synergy | IC50 [1, 5]: ~0.0035 µM | acquired drug resistance after long-term in vivo treatment [2]: No significant resistance was detected | IC50 [4]: 0.0024 to 0.0057 µM | survival in comparison with the vehicle group [3]: did not significantly improve survival rates; also recorded: did not improve the survival rate

CC(C)C[C@H](NC(=O)[C@H](Cc1ccccc1)NC(=O)c1cnccn1)B(O)O [Velcade]
IC50 (WS1 fibroblast cell line): ~0.057 µM | IC50 [1, 5]: ~0.0076 µM | IC50 [1, 6]: ~0.008 µM

Cucurbitacin B
IC50 [1, 6]: ~0.0379 µM
